# Test results as given in ChEMBL document CHEMBL2331166, “Antiproliferative withanolides from Datura wrightii” (J Nat Prod, 2013).
# pIC50: −log10 of the molar value. The source made the active and inactive calls. The calls are words filed in the database; no cut-off is given here.
# Assays:
# [1] = Cytotoxicity against human U87 cells after 72 hrs by MTS assay; assay type: functional, cell-based, U-87MG ATCC; conditions: U-87 MG
# Outline: (§1)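 Monolayer cultures kept at 37 °C, 5% CO2, humidified, grown to 75–90% confluence; U87 and U251 maintained in DMEM with 10% FBS. Seeded at 2,500 cells/well and left about 6 h, then drug-containing medium added at various concentrations for 72 h. Viable cells read by MTS colorimetry at 490 nm. Triplicate, two separate occasions; IC50 from best-fit sigmoidal dose–response curves.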
# [2] = tested on: U-251; experiment: Increase in HSP32 expression in human U251 cells incubated for 24 hrs in presence of N-acetylcysteine by Western blotting method; assay type: functional, cell-based
# [3] = tested on: U-251; experiment: Increase in HSP32 expression in human U251 cells incubated for 24 hrs by Western blotting method; assay type: functional, cell-based
# Outline: (§2)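 U251 glioblastoma cells plated to stay subconfluent at harvest, grown overnight, then exposed to 0, 0.1, 0.5, 1 and 5 μM of each withanolide for 24 h. Lysates quantified, run on SDS-PAGE, transferred to nitrocellulose and immunoblotted for total HSP32 and HSP70. β-actin served as the loading control.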
# [4] = tested on: MRC5; experiment: Selectivity index, ratio of IC50 for human MRC5 cells to IC50 for human U87 cells; assay type: functional
# Outline: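 MTS viability assay. MRC-5 fibroblasts and U87 glioblastoma cells were seeded at 2,500 cells/well and left about 6 h. Drug-containing media at a range of concentrations was then added, with 72 h further incubation at 37 °C in 5% CO2. Absorbance was read at 490 nm, in triplicate on two occasions. IC50s came from sigmoidal dose-response fits, and the index is the MRC-5/U87 IC50 ratio.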
# [5] = tested on: U-251; experiment: Increase in HSP70 expression in human U251 cells at 5 uM incubated for 24 hrs in presence of N-acetylcysteine by Western blotting method; assay type: functional, cell-based
# [6] = tested on: U-251; experiment: Increase in HSP70 expression in human U251 cells at 5 uM incubated for 24 hrs by Western blotting method; assay type: functional, cell-based; outline: as §2
# [7] = tested on: U-251; experiment: Cytotoxicity against human U251 cells after 72 hrs by MTS assay; assay type: functional, cell-based; conditions: U-251, 72 h; outline: as §1
# [8] = tested on: MRC5; experiment: Cytotoxicity against human MRC5 cells after 72 hrs by MTS assay; assay type: cell-based; conditions: MRC5, 72 h
# [9] = Cytotoxicity against human MDA1986 cells after 72 hrs by MTS assay; assay type: functional, cell-based; conditions: MDA1986, 72 h; outline: as §1
Structure (SMILES),pIC50 [1],Activity [2],Activity [3],Ratio IC50 [4],Activity [5],Activity [6],pIC50 [7],pIC50 [8],pIC50 [9]
C=C1C(=O)O[C@@H]2C[C@]1(C)OC[C@H]2[C@H]1CC[C@H]2[C@@H]3C[C@H]4O[C@]45CC=CC(=O)[C@]5(C)[C@H]3CC[C@]12C [WITHAMETELIN F],6.25,inactive,Dose-dependent effect,6,inactive,Active,5.85,5.48,5.82
C=C1C(=O)O[C@@H]2C[C@]1(C)OC[C@H]2[C@H]1CC[C@H]2[C@@H]3CC=C4CC=CC(=O)[C@]4(C)[C@H]3CC[C@]12C [WITHAMETELIN],6.00,inactive,Dose-dependent effect,5.1,inactive,Active,5.66,5.29,5.57
C=C1C(=O)O[C@@H]2C[C@@]1(C)OC[C@H]2[C@H]1CC[C@H]2[C@@H]3C[C@@H](O)[C@@]45C[C@H]4CC(=O)[C@]5(C)[C@H]3CC[C@]12C [WITHAWRIGHTOLIDE],5.82,inactive,Dose-dependent effect,3.8,–,–,5.44,5.25,5.51
CC1=C(CO)C(=O)O[C@@H]([C@@H](C)[C@H]2CC[C@H]3[C@@H]4C[C@H]5O[C@]56[C@@H](O)C=CC(=O)[C@]6(C)[C@H]4CC[C@]23C)C1 [WITHAFERIN A],5.96,–,–,0.19,–,–,6.16,6.70,6.10
C=C1C(=O)O[C@@H]2C[C@]1(C)OC[C@H]2[C@H]1CC[C@H]2[C@@H]3C[C@@H](O)[C@@]4(O)CC=CC(=O)[C@]4(C)[C@H]3CC[C@]12C [WITHAMETELIN O],5.96,inactive,Dose-dependent effect,4.1,–,–,5.55,5.34,5.52
C=C1C(=O)O[C@@H]2C[C@]1(C)OC[C@H]2[C@H]1CC[C@H]2[C@@H]3CC=C4CC=CC(=O)[C@]4(C)[C@H]3C[C@@H](O)[C@]12C [WITHAMETELIN L],6.24,inactive,Dose-dependent effect,7.4,inactive,Active,5.89,5.38,5.64
